The species entered for experiment [1] is Cavia porcellus. In words: The inhibitory concentration activity was measured on guinea pig ileum (GPI). In kind it is functional. The procedure, abridged:
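Guinea pig ileum myenteric plexus-longitudinal muscle strips are mounted between platinum axial wire electrodes in Krebs bicarbonate at 37 °C, gassed with 95% O2/5% CO2, under 1 g tension. Strips are stimulated transmurally at 0.1 Hz, 1 ms, 40 V (supramaximal) and equilibrated 60 min before peptides are added. Single-dose dose-response curves are fitted to the Hill equation by least squares on mean data. IC50 is the concentration giving 50% reduction of contractions.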

For experiment [2], the species on record is Mus musculus. In words: The inhibitory concentration activity was measured on electrically induced contraction of the mouse vas deferens (MVD). The format is functional. The procedure, abridged:
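Mouse vas deferens is mounted between platinum axial wire electrodes in Mg-free Krebs bicarbonate at 34 °C, gassed with 95% O2/5% CO2, under 0.5 g tension. After 15 min equilibration, it is stimulated transmurally at 0.1 Hz, 2 ms, 40 V (supramaximal). Dose-response curves are built by the single-dose method. IC50 is the concentration giving 50% reduction of contractions, from a Hill-equation least-squares fit of mean data.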

The target in experiment [3] is Kappa-type opioid receptor (Rattus norvegicus, UniProt P34975).
Kappa-type opioid receptor, sequence (P34975 whole entry): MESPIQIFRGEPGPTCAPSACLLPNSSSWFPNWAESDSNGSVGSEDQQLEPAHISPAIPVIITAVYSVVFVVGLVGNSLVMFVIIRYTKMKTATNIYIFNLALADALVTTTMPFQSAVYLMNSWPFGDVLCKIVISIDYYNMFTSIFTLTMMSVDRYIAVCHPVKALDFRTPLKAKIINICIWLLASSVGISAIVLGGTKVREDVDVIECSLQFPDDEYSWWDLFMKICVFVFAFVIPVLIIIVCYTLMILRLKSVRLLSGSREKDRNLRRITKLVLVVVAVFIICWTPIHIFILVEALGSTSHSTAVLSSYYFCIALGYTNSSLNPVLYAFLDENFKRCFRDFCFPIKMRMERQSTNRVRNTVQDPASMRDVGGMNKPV
In experiment [4] the target is T1, Delta-type opioid receptor (Rattus norvegicus, UniProt P33533). Description: The binding affinity was measured using [3H]-DIDII against Opioid receptor delta 1 of rat brain.
T1 sequence (P33533 whole entry): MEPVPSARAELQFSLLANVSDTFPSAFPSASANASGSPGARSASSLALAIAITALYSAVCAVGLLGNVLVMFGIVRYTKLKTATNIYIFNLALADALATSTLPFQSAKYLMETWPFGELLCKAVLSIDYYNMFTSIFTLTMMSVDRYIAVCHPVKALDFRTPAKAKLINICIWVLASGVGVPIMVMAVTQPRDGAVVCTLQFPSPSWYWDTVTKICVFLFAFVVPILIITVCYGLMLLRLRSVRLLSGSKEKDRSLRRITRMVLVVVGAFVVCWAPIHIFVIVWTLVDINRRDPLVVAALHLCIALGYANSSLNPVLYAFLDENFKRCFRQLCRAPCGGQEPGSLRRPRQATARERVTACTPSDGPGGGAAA
Experiment [5] addresses T1, Delta-type opioid receptor. In words: The binding affinity was measured using [3H]naltrindole against Opioid receptor delta 1 of rat brain.
Experiment [6] has as its target Mu-type opioid receptor (Rattus norvegicus, UniProt P33535). Description: The binding affinity was measured using [3H]- DAGO against Opioid receptor mu 1 of rat brain.
The target in experiment [7] is T1, Delta-type opioid receptor. In words: The binding affinity was measured using [3H]- TIPPsi against Opioid receptor delta 1.

The structures appear in SMILES notation. A value given as a limit tells only on which side of the number the result lay.

In ChEMBL document CHEMBL1129979, “Conformationally constrained deltorphin analogs with 2-aminotetralin-2-carboxylic acid in position 3” (J Med Chem, 1997) one finds IC50 and Ki data, which are given here for four compounds.

Mu-type opioid receptor, sequence (P33535 whole entry): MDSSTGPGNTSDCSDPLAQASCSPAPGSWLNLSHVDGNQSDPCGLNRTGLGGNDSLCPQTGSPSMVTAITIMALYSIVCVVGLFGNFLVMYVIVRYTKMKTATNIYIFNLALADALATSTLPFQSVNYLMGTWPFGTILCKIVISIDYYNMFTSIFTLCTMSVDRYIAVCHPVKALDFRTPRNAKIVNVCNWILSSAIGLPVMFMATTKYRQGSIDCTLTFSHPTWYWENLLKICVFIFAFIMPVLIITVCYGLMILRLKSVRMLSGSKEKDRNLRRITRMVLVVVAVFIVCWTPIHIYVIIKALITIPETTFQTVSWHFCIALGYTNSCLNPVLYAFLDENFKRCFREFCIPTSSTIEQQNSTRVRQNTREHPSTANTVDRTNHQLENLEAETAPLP

On to `CC[C@H](C)[C@H](NC(=O)[C@H](CC(=O)O)NC(=O)[C@H](Cc1ccccc1)NC(=O)[C@@H](C)NC(=O)[C@@H](N)Cc1ccc(O)cc1)C(=O)N[C@H](C(=O)NCC(N)=O)[C@@H](C)CC`, for which the IC50 – broadly, the point on the concentration scale where inhibition reaches its midpoint – in experiment [1] stood at 4210 nM; in experiment [2] it was 0.082 nM. For the same compound, the Ki – broadly, a dissociation constant, usually derived from enzyme kinetics or from competition with a known ligand – in experiment [3] is more than 10000 nM; in experiment [4], 0.056 nM; in experiment [5], 0.047 nM; in experiment [6], 3220 nM; in experiment [7] it was 0.018 nM.
Turning to `CC(C)[C@H](NC(=O)[C@H](CC(=O)O)NC(=O)[C@H](Cc1ccccc1)NC(=O)[C@H](C)NC(=O)[C@@H](N)Cc1ccc(O)cc1)C(=O)N[C@H](C(=O)NCC(N)=O)C(C)C`, the figures for the 50% inhibitory concentration (IC50) in experiment [1] and in experiment [2] were more than 3000 nM and 0.32 nM, respectively.
Turning to `CC[C@H](C)[C@H](NC(=O)[C@H](CCC(=O)O)NC(=O)[C@]1(NC(=O)[C@@H](C)NC(=O)[C@@H](N)Cc2ccc(O)cc2)CCc2ccccc2C1)C(=O)N[C@H](C(=O)NCC(N)=O)[C@@H](C)CC`, the concentration for half-maximal inhibition (IC50) in experiment [1] was 19600 nM; in experiment [2] it was 0.09 nM. For the same compound, the Ki in experiment [3] was more than 10000 nM; in experiment [4], 0.035 nM; in experiment [5] it was 0.515 nM; in experiment [6], 731 nM; in experiment [7] it was 0.38 nM.
Regarding `CC[C@H](C)[C@H](NC(=O)[C@H](CCC(=O)O)NC(=O)[C@H](Cc1ccccc1)NC(=O)[C@@H](C)NC(=O)[C@@H](N)Cc1ccc(O)cc1)C(=O)N[C@H](C(=O)NCC(N)=O)[C@@H](C)CC`, the half-inhibitory concentration (IC50) in experiment [1] was determined as 67200 nM; in experiment [2], 0.5 nM. Moreover, the Ki was more than 10000 nM in experiment [3] and 3190 nM in experiment [6].
